Results from ChEMBL document CHEMBL1781951, “Theonellasterols and conicasterols from Theonella swinhoei. Novel marine natural ligands for human nuclear receptors” (J Med Chem, 2011).
Calls of active or inactive are those of the source. The calls are words filed in the database; no cut-off is given here.

Tests used:
[1] = target: T1, Bile acid receptor (Homo sapiens) (UniProt Q96RI1); assay: Antagonist activity at human FXR expressed in HepG2 cells assessed as inhibition of CDCA-induced transactivation at 50 uM after 18 hrs by luciferase reporter gene assay
T1 sequence (whole entry): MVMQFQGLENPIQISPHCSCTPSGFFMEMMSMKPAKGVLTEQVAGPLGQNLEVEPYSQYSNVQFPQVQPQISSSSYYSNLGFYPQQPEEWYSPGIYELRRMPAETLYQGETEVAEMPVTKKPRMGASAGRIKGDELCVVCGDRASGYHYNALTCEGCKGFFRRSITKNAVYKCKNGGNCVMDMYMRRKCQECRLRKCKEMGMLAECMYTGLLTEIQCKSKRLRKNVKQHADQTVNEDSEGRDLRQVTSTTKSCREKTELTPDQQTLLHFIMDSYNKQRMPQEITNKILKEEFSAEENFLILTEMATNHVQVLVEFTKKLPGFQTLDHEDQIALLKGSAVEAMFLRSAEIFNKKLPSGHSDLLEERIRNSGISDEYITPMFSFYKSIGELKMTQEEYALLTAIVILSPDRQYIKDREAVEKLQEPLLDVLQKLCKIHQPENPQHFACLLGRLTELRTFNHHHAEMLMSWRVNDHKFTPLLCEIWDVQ

[2] = target: T1, Bile acid receptor (Homo sapiens); assay: Partial agonist activity at human FXR expressed in human HepG2 cells assessed as induction of transactivation at 10 uM after 18 hrs by luciferase reporter gene assay; type: functional, cell-based
Method in brief: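 HepG2 cells (5 × 10^5 cells/well) were transiently transfected using Fugene HD with pSG5-FXR, pSG5-RXR, pCMV-β-gal and a p(hsp27)-TK-LUC reporter carrying the hsp27 IR1 FXR response element. At 48 h post-transfection, cells were stimulated 18 h with test agent at 10 μM; 10 μM CDCA served as reference. Luciferase was normalized to β-gal; P < 0.05 vs untreated, n = 4.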

[3] = target: T1, Bile acid receptor (Homo sapiens); assay: Agonist activity at human FXR expressed in human HepG2 cells assessed as induction of OSTalpha mRNA expression at 50 uM by quantitative RT-PCR analysis; type: functional, cell-based
Method in brief: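 HepG2 cells were primed with 10 μM CDCA alone or with 50 μM test agent. cDNA (50 ng template) was amplified by SYBR Green qPCR with 0.2 μM of each primer over 40 cycles (95/55/72 °C) in triplicate. Expression was normalized to GAPDH and reported as 2^ΔΔCT relative to untreated cells.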

Question: Which inhibition [1] does the source give for `C=C1[C@@H](O)CC[C@@]2(C)[C@H]1C[C@@H](O)C1=C3[C@H](O)C[C@H]([C@H](C)CC[C@H](CC)C(C)C)[C@@]3(C)CC[C@@H]12` here?
Answer: The inhibition was “Active”.

Question: What about the Activity [2] of the same compound?
Answer: The Activity was “inactive”.

Question: Which inhibition [1] does the source give for `C=C1[C@@H](O)CC[C@]2(C)C3=C(CC[C@@H]12)[C@]1(O)[C@@H](O)C[C@H]([C@H](C)CC[C@H](CC)C(C)C)[C@@]1(C)C[C@H]3O` here?
Answer: Its inhibition is “inactive”.

Question: And the Activity [2]?
Answer: The Activity was “inactive”.

Question: Which results are given for `C=C1[C@@H](O)CC[C@]2(C)C3=CC[C@@]4(C)C(=CC[C@@H]4[C@H](C)CC[C@@H](C)C(C)C)C3=CC[C@@H]12`?
Answer: inhibition [1]: Active; Activity [2]: inactive

Question: Which inhibition [1] does the source give for `C=C1[C@@H](O)CC[C@@]2(C)[C@H]1CCC1=C3[C@H](O)C[C@H]([C@H](C)CC[C@H](CC)C(C)C)[C@@]3(C)CC[C@@]12O` here?
Answer: Its inhibition is “Active”.

Question: What about the Activity [2] of the same compound?
Answer: Its Activity is “inactive”.

Question: With `C=C1[C@@H](O)CC[C@]2(C)C3=C(CC[C@@H]12)[C@@H]1C(=O)C[C@H]([C@H](C)CC[C@H](CC)C(C)C)[C@@]1(C)CC3` as the compound, how does the inhibition [1] read?
Answer: Its inhibition is “Active”.

Question: What about the Activity [2] of the same compound?
Answer: Its Activity is “inactive”.

Question: What does the source list for `C=C1[C@@H](O)CC[C@@]2(C)[C@H]1CCC1=C3[C@H](O)C[C@H]([C@H](C)CC[C@H](CC)C(C)C)[C@@]3(C)CC[C@@]12OC`?
Answer: inhibition [1]: inactive; Activity [2]: inactive

Question: With `C=C1[C@@H](O)CC[C@]2(C)C3=C(CC[C@@H]12)[C@]1(O)[C@@H](O)C[C@H]([C@H](C)CC[C@H](CC)C(C)C)[C@@]1(C)C[C@@H]3O` as the compound, how does the inhibition [1] read?
Answer: Its inhibition is “Active”.

Question: What about the Activity [3] of the same compound?
Answer: Its Activity is “Active”.

Question: And the Activity [2]?
Answer: Its Activity is “Active”.

Question: For `C=C1[C@@H](O)CC[C@@]2(C)[C@H]1CCC1=C3[C@H](O)C[C@H]([C@H](C)CC[C@@H](C)C(C)C)[C@@]3(C)CC[C@@]12O`, which inhibition [1] is on record?
Answer: Its inhibition is “Active”.

Question: What about the Activity [2] of the same compound?
Answer: The Activity was “inactive”.

Question: `C=C1[C@@H](O)CC[C@]2(C)C3=CC[C@@]4(C)C(=CC[C@@H]4[C@H](C)CC[C@H](CC)C(C)C)C3=CC[C@@H]12` was tested. Which inhibition [1] did it give?
Answer: The inhibition was “Active”.

Question: What about the Activity [2] of the same compound?
Answer: Its Activity is “inactive”.
